# From PubChem BioAssay
# HNF4A DNA FP: change in binding of human HNF4A to DNA, primary screen, biochemical, fluorescence polarization, FITC-DNA; 1 h; activity change, % at 10 µM; 360,000 compounds, 0.3% hits; AID 1224865, 2016; in the data active = activity change above about 30%, passing the limit was not always enough
# CSN inh: inhibitors of CSN-mediated cullin deneddylation, primary screen, biochemical, fluorescence polarization, uHTS. COP9 signalosome complex subunit 5 (Homo sapiens), Q92905. 360,000 compounds, 0.38% hits. AID 651999, 2013. Purified CSN, SCF-Nedd8-OG deneddylation. inhibition, % at 12.5 µM;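 active = pattern-corrected inhibition above about 35%, with an unprinted fluorescence ratio check between 0.5 and 1.5, limit read from the data, passing the limit was not always enough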;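 note: 0% = enzyme with substrate and 100% = substrate without enzyme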
#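 Assay system: HEK293T-derived human Csn5 enzyme; quantity: 0.24 nM enzyme; medium: Tris/NaCl/DTT buffer, pH 7.5; also added: substrate SCFSkp2-Nedd8OG, 10 nM; doses: 12.5 µM compound; schedule: 90 min reaction at room temperature; signal: FP; read-out: % inhibition of substrate cleavage by Csn5; benchmarks: substrate-only high control, full reaction low control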
# aDG glyco act: activators of alpha-DG glycosylation, primary screen, uHTS, Pro5-aDG cells, AlphaScreen. alpha-DG glycosylation AlphaScreen (IIH6); 0% Pro5, 100% B10-LARGE cell signal. activation, % at 10 µM. 360,000 compounds, 0.22% hits. AID 624168, 2012;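 active = activation of at least 8% versus controls, or a plate z-score of at least 8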;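 note: Pro5 are CHO cells carrying HIG-tagged alpha-DG that lacks glycosylation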
# Rev-erbA mod: modulators of Rev-erb alpha DNA binding, primary screen, biochemical, FITC-DNA, fluorescence polarization, uHTS; Nuclear receptor subfamily 1 group D member 1 (Homo sapiens), P20393; Rev-erbα–FITC-DNA binding, 90 min; activity, % at 10 µM; 370,000 compounds, 0.79% hits;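 active = activity above about 14%, limit read from the data; passing the limit was not always enough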;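 note: 0% = DMSO wells with 35 nM protein and 100% = DMSO wells with 750 nM protein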
# Target sequence (P20393 whole entry, looked up): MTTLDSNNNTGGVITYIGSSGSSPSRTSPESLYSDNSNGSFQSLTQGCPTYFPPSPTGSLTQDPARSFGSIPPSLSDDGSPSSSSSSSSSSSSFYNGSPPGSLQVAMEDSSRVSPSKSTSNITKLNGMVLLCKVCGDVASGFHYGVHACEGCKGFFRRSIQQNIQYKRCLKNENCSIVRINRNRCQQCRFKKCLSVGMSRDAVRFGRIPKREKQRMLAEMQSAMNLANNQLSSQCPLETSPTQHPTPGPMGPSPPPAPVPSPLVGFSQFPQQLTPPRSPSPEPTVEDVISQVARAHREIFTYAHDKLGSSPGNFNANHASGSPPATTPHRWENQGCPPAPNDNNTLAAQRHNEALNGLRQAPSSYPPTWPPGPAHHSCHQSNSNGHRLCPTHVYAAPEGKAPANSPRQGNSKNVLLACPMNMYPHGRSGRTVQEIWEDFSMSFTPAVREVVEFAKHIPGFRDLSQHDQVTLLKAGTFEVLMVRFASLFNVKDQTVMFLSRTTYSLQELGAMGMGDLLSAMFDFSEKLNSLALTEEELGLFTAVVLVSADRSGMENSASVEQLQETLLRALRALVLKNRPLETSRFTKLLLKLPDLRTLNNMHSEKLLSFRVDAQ
# * hit, by the source's call; . = not tested or not shown. Shown are actives, neighbours in structure and some others; about 1.5% of the full set was active somewhere.
SMILES,HNF4A DNA FP,CSN inh,aDG glyco act,Rev-erbA mod
CCc1cc(=O)oc2cc3occ(-c4ccc(OC)c(F)c4)c3cc12,30,37*,0,-10
C=CCCC(=O)N1C[C@@H](CO)[C@@H](NC)C[C@H]1c1ccccc1Br,0,107*,0,0
O=C(Nc1ccncc1NC(=O)c1cccc([N+](=O)[O-])c1)c1cccc([N+](=O)[O-])c1,-5,41*,1,-22
CCC(C(=O)Nc1ccccc1N1CCCC1)c1cccc(OC)c1 (stereo not drawn),.,.,.,7
c1ccc(CNC2CCC23CCC(c2ccccc2)CC3)cc1 (stereo not drawn),.,.,.,-2
CCCCCCN1CCS(=O)(=O)N(Cc2ccc(C)cc2)C(C(=O)OC)C1 (stereo not drawn),.,.,.,1
CCC(=O)Nc1nc(C)c(Oc2ccccc2)c(=O)[nH]1,4,105*,0,-3
C=CCN1C(=O)C2(NC(=O)c3ccccc3N2)c2ccccc21 (stereo not drawn),81*,4,0,3
Cc1nc(N2CCCCC2C)c2nnn(Cc3ccccc3)c2n1 (stereo not drawn),.,.,.,-2
CCCc1nc(SCC(=O)Nc2cc(C)on2)c2ccccc2n1,3,2,1,4
CN1/C(=C\C=N\NC(=O)c2cccnc2)C(C)(C)c2ccccc21,4,-2,0,3
CC(C)C[C@H]1COc2cccc(F)c2S(=O)(=O)N1Cc1cn(CCC2OCCO2)nn1,.,.,.,-3
CC(=O)c1cccc(NS(=O)(=O)N(C)C)c1,50*,0,0,-1
c1ccc(-c2nc3nonc3c3nc4ccccc4n23)cc1,0,4,0,-5
COc1ccc(Cn2cc(CN3[C@@H](Cc4ccccc4)COc4cc(Br)ccc4S3(=O)=O)nn2)cc1,.,.,.,5
CN1c2ccccc2C(C)(C)C12C=Cc1cc(O)ccc1O2 (stereo not drawn),35*,26,0,0
COc1ccc2c3c([nH]c2c1)[C@]1(CCNC=O)Nc2ccccc2C1=NCC3,.,.,.,-7
COc1ccc(C2Nc3ccccc3C(=O)N2Cc2cccnc2)cc1COc1c(C)cccc1C (stereo not drawn),.,.,.,-2
COc1ccc(OC)c2c1C(=O)c1ccccc1C2=O,.,.,.,-1
O=C(O)[C@H]1O[C@H](O)[C@H](O)[C@@H](O)[C@@H]1O,.,.,.,-4
O=c1c2c(nc3cc(-c4ccc(Cl)cc4)[nH]n13)CCS2,-4,41*,0,2
CC(C)c1nc2sc3c(SCC(=O)NCc4ccco4)ncnc3c2c2c1CCC2,-23,46*,0,8
Cc1ccc(NC(=O)/C(C#N)=C/c2ccc(C)s2)c(C)c1,63,70*,0,6
CN(C)c1ccc(/C=C/c2ccc3c4ccccc4ccc3[n+]2-c2ccccc2)cc1,28,57*,-1,-8
N#C/C(=C\c1ccc(C(=O)O)cc1)c1nc2sc3c(c2c(=O)[nH]1)CCCC3,11,70*,0,-5
SMILES,HNF4A DNA FP,CSN inh,aDG glyco act,Rev-erbA mod
CC(C)N1C(=O)S/C(=C/c2ccc(Sc3nc4ccccc4[nH]3)o2)C1=O,88*,5,4,4
CCCCCCCCN1CCS(=O)(=O)N(Cc2ccccc2)C(C(=O)OC)C1 (stereo not drawn),.,.,.,0
CCSc1nc2cc(C(=O)OC)ccc2c(=O)n1CC,0,1,0,6
O=C1N(CCCO)CCC12CCCCC2,.,.,.,6
CCOC(=O)CN1C(=O)S/C(=C/c2ccc3c(c2)n(C)c(=O)n3C)C1=O,-2,1,0,-2
CCOC(=O)c1cc(-c2ccccc2)sc1NC(=S)Nc1cc(C)ccn1,47*,16,0,21
Cc1nn2c(N)c(C#N)cnc2c1-c1ccccc1,2,3,0,3
COc1ccc(CNC(=O)CCC(=O)c2ccc(F)cc2)cc1OC,1,66*,0,-2
